The IC50 is the concentration needed to halve the response being measured.

SMILES strings stand for the structures. Active and inactive are the calls of the source. The rule behind the calls is not given here.

The target in data set [1] is T1, Endothelial lipase (Mus musculus, UniProt Q9WVG5).
T1 sequence (Q9WVG5 whole entry): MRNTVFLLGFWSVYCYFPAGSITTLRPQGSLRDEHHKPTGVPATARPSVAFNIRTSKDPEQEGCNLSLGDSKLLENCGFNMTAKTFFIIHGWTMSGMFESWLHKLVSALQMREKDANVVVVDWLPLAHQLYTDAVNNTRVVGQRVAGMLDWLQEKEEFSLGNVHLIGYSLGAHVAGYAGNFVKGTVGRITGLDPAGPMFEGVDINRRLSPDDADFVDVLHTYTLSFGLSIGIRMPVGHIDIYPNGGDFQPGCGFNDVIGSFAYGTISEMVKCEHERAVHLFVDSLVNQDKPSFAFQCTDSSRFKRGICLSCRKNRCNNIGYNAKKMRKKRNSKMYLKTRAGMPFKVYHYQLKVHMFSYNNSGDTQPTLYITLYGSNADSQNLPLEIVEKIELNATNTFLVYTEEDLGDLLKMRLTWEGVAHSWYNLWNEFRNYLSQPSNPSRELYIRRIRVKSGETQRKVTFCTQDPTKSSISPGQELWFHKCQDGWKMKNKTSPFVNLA
Description: Inhibition of mouse EL expressed in HEK293 cells using PED-A1 as substrate by spectrophotometry. The data set is classed as cell-based.

The subject of data set [2] is Mus musculus. Description: Increase in plasma HDL-C level in C57BL/6J HL-/- mouse at 30 mg/kg, ip administered for 2 days followed by a dose on 3rd day morning measured 1 hr post last dose relative to vehicle-treated control. The conditions noted are these: route intraperitoneal. Type of data set: functional. Summed up:
(§1)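 C57BL/6J HL-/- (hepatic lipase knockout) mice dosed intraperitoneally with compound or vehicle for three days, at 10, 30 and 100 mg/kg. Plasma lipoproteins, including HDL-C, measured 1 h after the last dose. Percent increase is calculated against vehicle-treated controls, with significance testing between groups.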

The test system of data set [3] is Mus musculus. Nature of the data set: Increase in plasma HDL-C level in C57BL/6J mouse at 100 mg/kg, ip administered for 2 days followed by a dose on 3rd day morning measured 1 hr post last dose relative to vehicle-treated control. Type of data set: functional. The conditions noted are these: route intraperitoneal. The method in brief:
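C57BL/6J mice given vehicle or compound intraperitoneally, five doses over three days; plasma HDL-C measured 1 h after the last dose. Tested at 100 mg/kg. Change is expressed relative to vehicle controls, as means ± SD, n = 8 per group, with significance tested against the vehicle group.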

A further data set concerns Plasma. Nature of the data set: Plasma concentration in ip dosed C57BL/6J HL-/- mouse administered for 3 days measured 1 hr post last dose. The data set is classed as ADME, organism-based. The following applies: in vivo. The method in brief: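 In HL-/- mice given intraperitoneal doses (10, 30, 100 mg/kg) for three days, plasma compound concentrations were measured 1 h after the final dose. In individual animals, these were correlated with plasma HDL-C and phospholipids.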

Data set [4] addresses T2, Endothelial lipase (Homo sapiens) (UniProt Q9Y5X9).
T2 sequence (whole entry): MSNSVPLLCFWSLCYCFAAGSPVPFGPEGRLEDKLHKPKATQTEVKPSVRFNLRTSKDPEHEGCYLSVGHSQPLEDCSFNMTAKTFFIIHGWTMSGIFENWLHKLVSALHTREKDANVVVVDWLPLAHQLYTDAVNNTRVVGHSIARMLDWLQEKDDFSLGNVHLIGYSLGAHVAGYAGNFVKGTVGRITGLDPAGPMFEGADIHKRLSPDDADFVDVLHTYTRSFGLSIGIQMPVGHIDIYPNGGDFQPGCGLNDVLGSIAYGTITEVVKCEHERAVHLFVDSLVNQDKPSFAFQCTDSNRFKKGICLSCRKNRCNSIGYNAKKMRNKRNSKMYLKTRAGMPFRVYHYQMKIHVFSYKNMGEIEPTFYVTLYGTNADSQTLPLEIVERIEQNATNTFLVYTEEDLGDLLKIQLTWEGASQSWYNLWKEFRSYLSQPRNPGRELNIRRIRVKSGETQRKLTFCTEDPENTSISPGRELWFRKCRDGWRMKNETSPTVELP
Description: (§2) Time dependent inhibition of human EL (19 to 500) expressed in HEK293 cells using PED-A1 as substrate by spectrophotometry. Type of data set: cell-based.

For data set [5], the system named is Mus musculus. Description: Inhibition of EL in C57BL/6J HL-/- mouse assessed as elevated plasma HDL-C level at 30 to 100 mg/kg, ip bid for 2 days followed by a dose on 3rd day morning measured 1 hr post last dose. The data set is classed as functional, organism-based. The method in brief: as §1
Data set [6] has as its target Endothelial lipase (Mus musculus) (UniProt Q9WVG5). Description: Inhibition of EL in C57BL/6J HL-/- mouse assessed as elevated plasma phospholipid level at 30 to 100 mg/kg, ip bid for 2 days followed by a dose on 3rd day morning measured 1 hr post last dose.
Data set [7] addresses T3, Hepatic triacylglycerol lipase (Homo sapiens, UniProt P11150).
T3 sequence (P11150 whole entry): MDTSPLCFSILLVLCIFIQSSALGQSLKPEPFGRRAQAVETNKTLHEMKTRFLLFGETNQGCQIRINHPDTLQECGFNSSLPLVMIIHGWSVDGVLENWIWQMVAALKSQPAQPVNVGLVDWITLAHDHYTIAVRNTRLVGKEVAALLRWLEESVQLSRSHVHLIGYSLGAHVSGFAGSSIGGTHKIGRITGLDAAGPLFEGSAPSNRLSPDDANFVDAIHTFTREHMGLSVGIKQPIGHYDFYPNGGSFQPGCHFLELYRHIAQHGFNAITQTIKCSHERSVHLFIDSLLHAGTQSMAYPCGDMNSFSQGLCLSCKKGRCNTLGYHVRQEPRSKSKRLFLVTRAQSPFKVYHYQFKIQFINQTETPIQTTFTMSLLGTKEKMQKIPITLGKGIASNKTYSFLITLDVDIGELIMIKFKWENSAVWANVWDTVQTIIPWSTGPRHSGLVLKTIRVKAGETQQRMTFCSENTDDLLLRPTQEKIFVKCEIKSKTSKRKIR
Description: Inhibition of human HL expressed in HEK293 cells using PED-A1 as substrate by spectrophotometry.

Data set [8] has as its system Mus musculus. Nature of the data set: Increase in plasma HDL-C level in C57BL/6J HL-/- mouse at 100 mg/kg, ip administered for 2 days followed by a dose on 3rd day morning measured 1 hr post last dose relative to vehicle-treated control. The data set is classed as functional. The conditions noted are these: route intraperitoneal. Summed up: as §1
In the next data set the target is T4, Lipoprotein lipase (Homo sapiens, UniProt P06858).
T4 sequence (P06858 whole entry): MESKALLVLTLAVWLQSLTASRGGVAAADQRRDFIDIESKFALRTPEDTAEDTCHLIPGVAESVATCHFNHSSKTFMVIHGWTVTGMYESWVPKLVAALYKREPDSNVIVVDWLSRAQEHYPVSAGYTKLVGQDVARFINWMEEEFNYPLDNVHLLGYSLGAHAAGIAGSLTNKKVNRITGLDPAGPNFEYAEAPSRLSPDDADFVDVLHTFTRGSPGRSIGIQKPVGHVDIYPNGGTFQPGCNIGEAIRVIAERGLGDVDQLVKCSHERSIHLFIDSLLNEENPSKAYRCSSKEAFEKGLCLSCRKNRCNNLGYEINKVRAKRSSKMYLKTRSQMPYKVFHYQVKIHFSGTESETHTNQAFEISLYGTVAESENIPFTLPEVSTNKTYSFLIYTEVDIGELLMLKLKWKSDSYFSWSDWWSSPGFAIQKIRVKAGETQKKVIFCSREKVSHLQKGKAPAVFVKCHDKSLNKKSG
Nature of the data set: Inhibition of human LPL expressed in HEK293 cells using PED-A1 as substrate by spectrophotometry.

Data set [9] concerns the target T5, Endothelial lipase (Homo sapiens, UniProt Q9Y5X9).
T5 sequence (Q9Y5X9 whole entry): T2 sequence (whole entry)
Described as §2. Type of data set: cell-based.

For `O=C(NCCCCCCc1ccccc1)OCc1ccccc1F`, the IC50 on Endothelial lipase [1] is above 33000 nM.

The compound `O=C(NCCCCCCc1ccccc1)Oc1ccccc1F` showed an IC50 against Endothelial lipase [1] of 470 nM.

With `O=C(NCCCCCCc1ccccc1)SCc1ccccc1F`, the Activity in the data set on Mus musculus [2] turned out to be 23%; with Mus musculus [3] it was 37%; in the data set on Mus musculus [8] it was 77%. Also, the Drug uptake result in the data set with Plasma is reported as “Dose-dependent effect”. In [4], the inhibition entry is “Active”. In addition, the outcome (with Mus musculus [5]; in data set [6]) was Active. For the same compound, the IC50 turned out to be 1360 nM in data set [7], 680 nM against Endothelial lipase [1] and 1690 nM on Lipoprotein lipase.

Compound `O=C(NCCCCCOc1cc(F)cc(F)c1)SCc1nnc(-c2ccccc2)o1` showed an IC50 against Endothelial lipase [9] of 23 nM.

(Values after ChEMBL document CHEMBL2380223, “A thiocarbamate inhibitor of endothelial lipase raises HDL cholesterol levels in mice” (Bioorg Med Chem Lett, 2013).)
